Km and stoichiometry N data for five compounds are collected here from paper PMC11001196 (Microbial Biotechnology, 2024).

One test deals with FS6. In words: spectrophotometric kinetics, Lineweaver-Burk. To be noted: pH 5.5, 25 °C, HAM poly-buffer. Type of test: biochemical, metagenome. In short, it runs like this: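 Purified metagenome-derived acid phosphatase (imidazole-gradient eluted, dialysed into MES/HEPES/acetate buffer with 150 mM NaCl) at 0.1-1 µM in 0.1 mL HAM poly-buffer (40 mM HEPES, 40 mM acetic acid, 40 mM MES). […] at 0 to 0.22 mM; hydrolysis followed spectrophotometrically. Vmax and Km derived from Michaelis–Menten analysis and Lineweaver–Burk double-reciprocal plots.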

In test [1] the target is FS6 acid phosphatase (class C acid phosphatase, histidine-tagged recombinant FS6). Put plainly: AUC.

Like-named read-outs stand apart in the source and are kept apart here.

Turning to `Nc1ncnc2c1ncn2[C@@H]1O[C@H](COP(=O)(O)O)[C@@H](O)[C@H]1O` [adenosine 5'-monophosphate], the Km with FS6 (read-out: AMP-5’ / Km) turned out to be 180 ± 70 µM.
With `Nc1nc2c(ncn2[C@@H]2O[C@H](COP(=O)(O)O)[C@@H](O)[C@H]2O)c(=O)[nH]1` [guanosine 5'-monophosphate], the Km with FS6 (read-out: GMP-5’ / Km) is 220 ± 20 µM.
With `O=[N+]([O-])c1ccc(OP(=O)(O)O)cc1` [p-nitrophenyl phosphate], the Km with FS6 (read-out: pNPP / Km) was found to be 40 ± 10 µM.
Regarding `O=c1ccn([C@@H]2O[C@H](COP(=O)(O)O)[C@@H](O)[C@H]2O)c(=O)[nH]1` [uridine 5'-monophosphate], the Km in the test on FS6 (read-out: UMP-5’ / Km) was 180 ± 130 µM.
Usually stoichiometry N stands for the number of molecules, sites or subunits per partner or assembly. Take “FS6 acid phosphatase (class C acid phosphatase, histidine-tagged recombinant FS6) (enzyme)”: in test [1], the stoichiometry N worked out at 10.
